Reference: publication PMC12065821 (Scientific Reports, 2025)
Where a SMILES comes first, the peptide text is derived from it. Bridges are numbered along the chain shown (N, C = ends). [ ]: non-standard residue; d: D form. The star is where a group is joined. X1 = CC[C@H](C)CCCCC(=O)*; Dab = NCC[C@H](N)C(=O)O

What was measured:
[1] = test system: rats; experiment: Regression of kidney colistin/colistin B concentrations against CR, BUN, SQS; format: in vivo; details: 95% CI
[2] = Kidney PK of CMS/CMS-E2 and formed colistin/colistin B; format: in vivo, rats; details: for Kp: kidney (cortex) / plasma, colistin/colistin B; for AUC0-inf formed colistin/colistin B in kidneys / Tmax formed colistin/colistin B in kidneys / t1/2 formed colistin/colistin B in kidneys / Cmax formed colistin/colistin B in kidneys / AUC0-inf CMS/CMS-E2 in kidneys / Tmax CMS/CMS-E2 in kidneys / t1/2 CMS/CMS-E2 in kidneys / Cmax CMS/CMS-E2 in kidneys: rat kidney cortex, LC-MS/MS; for AUC0-inf formed colistin/colistin B in kidneys / Tmax formed colistin/colistin B in kidneys / t1/2 formed colistin/colistin B in kidneys / AUC0-inf CMS/CMS-E2 in kidneys / Tmax CMS/CMS-E2 in kidneys / t1/2 CMS/CMS-E2 in kidneys: NCA; for Cmax formed colistin/colistin B in kidneys / Cmax CMS/CMS-E2 in kidneys: mean ± SD
Procedure, shortened: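 Male Sprague-Dawley rats (300 ± 15 g) got one i.p. dose in saline. At each sampling time rats were anaesthetised with tiletamine-zolazepam (40 mg/kg) and killed, and the left kidney was frozen at −70 °C. Kidney cortex was homogenised in saline (1:10 m/v, 1% BSA). Samples went through WCX solid-phase extraction with polymyxin B1 internal standard, then LC-MS/MS. Prodrug was calculated as total (after […] sulfuric acid hydrolysis) minus free colistin/colistin B. Parameters came from non-compartmental analysis.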

[3] = PK-TD model, PK component; format: in vivo; details: rats, one-compartment PK-TD model, mean ± SD
Procedure, shortened: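 Plasma prodrug and formed colistin/colistin B concentrations after i.p. dosing were fitted by a compartmental model. The final model used one compartment each for prodrug and formed drug, a conversion rate constant, and linear first-order total clearance from both. Fit was judged by R², AIC, BIC and visual inspection. Estimates are mean ± SD.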

[4] = cited from earlier work
[5] = rats; CMS and formed colistin; cited from earlier work
[6] = test system: patients; details: plasma colistin; cited from earlier work
[7] = Plasma PK of CMS/CMS-E2 and formed colistin/colistin B; format: in vivo, rats; details: rat plasma, LC-MS/MS, NCA, mean ± SD
Procedure, shortened: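 Male Sprague-Dawley rats were dosed once i.p. in saline, and serial jugular-vein blood was taken before and after dosing. Blood was heparinised (1%), spun at 4,982 × g for 10 min at 4 °C, and plasma stored at −70 °C. Plasma (40 µL) went through WCX solid-phase extraction with polymyxin B1 internal standard, then LC-MS/MS. Prodrug was total (acid-hydrolysed) minus free analyte. […] Values are mean ± SD, compared by Wilcoxon rank sum.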

[8] = test system: rats; experiment: PK-TD model, TD component; format: in vivo; details: i.p., mean ± SD
Procedure, shortened: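 Plasma creatinine and BUN time courses were linked to plasma colistin/colistin B through an indirect hypothetical effect compartment. K_e is the rate constant from the central to the effect compartment. The effect was linear: E = E₀ + S·C_e, with E₀ the pre-dose baseline. T_lag was calculated as 1/K_e. Fit was judged by R², AIC, BIC and visual inspection. Parameters are mean ± SD.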

[9] = test system: rats; experiment: Maximal tolerability dose; format: in vivo; details: intraperitoneal
[10] = test system: rats; experiment: Kidney injury biomarkers: plasma CR and BUN; format: in vivo; details: rat plasma, mean ± SD
Procedure, shortened: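 Rats (male Sprague-Dawley) received one i.p. injection in saline, with a saline control group. Plasma came from serial heparinised jugular-vein samples, plus blood taken at sacrifice in a second cohort. Creatinine and blood urea nitrogen were measured on an automatic biochemical analyser. Peak levels and times to peak were taken from the time profiles and given as mean ± SD.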

[11] = test system: rats; experiment: Renal histological examination; format: in vivo; details: rat kidney; for maximal SQS: mean ± SD, SD
[12] = single i.p. CMS or CMS-E2 20 mg/kg CBA
[13] = single i.p. CMS or CMS-E2 20 mg/kg CBA, SD
[14] = rats, single i.p. CMS or CMS-E2 20 mg/kg CBA
[15] = single i.p. CMS-E2 40 mg/kg CBA

CC[C@H](C)CCCCC(=O)N[C@@H](CCN)C(=O)N[C@H](C(=O)N[C@@H](CCN)C(=O)N[C@H]1CCNC(=O)[C@H]([C@@H](C)O)NC(=O)[C@H](CCN)NC(=O)[C@H](CCN)NC(=O)[C@H](CC(C)C)NC(=O)[C@@H](CC(C)C)NC(=O)[C@H](CCN)NC1=O)[C@@H](C)O [colistin, Colistin] (X1-[Dab]T[Dab][Dab][Dab][dL]L[Dab][Dab]T; lactam 4-C)
regression coefficient between kidney concentration and SQS ([1]; ordered logistic regression): 0.10 | regression coefficient between kidney concentration and contemporaneous BUN ([1]; simple linear regression): 0.27 | regression coefficient between kidney concentration and contemporaneous CR ([1]; simple linear regression): 0.74 | Kp ([2]; male, Sprague-Dawley, rat, ip, 10 mg/kg CBA, Kidney/plasma ratio of AUC0-inf, rats, single i.p. CMS 10 mg/kg CBA): 31.6 | Kp ([2]; male, Sprague-Dawley, rat, ip, 10 mg/kg CBA, Kidney/plasma ratio of Cmax, rats, single i.p. CMS 10 mg/kg CBA): 13.7 | Kp ([2]; male, Sprague-Dawley, rat, ip, 20 mg/kg CBA, Kidney/plasma ratio of AUC0-inf, rats, single i.p. CMS or CMS-E2 20 mg/kg CBA): 26.1 | tissue level at time at 8 h ([2]; male, Sprague-Dawley, rat, kidney cortex, ip, 10 mg/kg CBA, SD): 3550 ± 594 ng/g | tissue level at time at 24 h ([2]; male, Sprague-Dawley, rat, kidney cortex, ip, 20 mg/kg CBA, SD): 5970 ± 1850 ng/g | AUC0-inf formed colistin/colistin B in kidneys ([2]; single i.p. CMS 10 mg/kg CBA): 64.7 µg·h/g | Tmax formed colistin/colistin B in kidneys ([2]; single i.p. CMS 10 mg/kg CBA): 2 h | t1/2 formed colistin/colistin B in kidneys ([2]; single i.p. CMS 10 mg/kg CBA): 1.21 h | Cmax formed colistin/colistin B in kidneys ([2]; single i.p. CMS 10 mg/kg CBA, SD): 10.4 ± 3.13 µg/g | AUC0-inf formed colistin/colistin B in kidneys ([2]; single i.p. CMS 20 mg/kg CBA): 603 µg·h/g | t1/2 formed colistin/colistin B in kidneys ([2]; single i.p. CMS 20 mg/kg CBA): 6.23 h | Tmax formed colistin/colistin B in kidneys [2, 12]: 6 h | Cmax formed colistin/colistin B in kidneys [2, 13]: 53.6 ± 11.0 µg/g | Kidney/plasma ratio of Cmax, colistin/colistin B [2, 14]: 12.7 | CLcolistin/colistin B (total body clearance) ([3]; single i.p. CMS 10 mg/kg CBA): 2.57 ± 0.420 mL/min/kg | fraction undergoing glomerular filtration into the tubular lumen [4]: 18% | t1/2 in prior reports [5]: 0.533 to 1.8 h | steady-state trough concentration associated with increased nephrotoxicity [6]: > 2.2 mg/L | AUC0-inf formed colistin/colistin B in plasma ([7]; single i.p. CMS 10 mg/kg CBA): 2050 ± 371 ng·h/mL | Cmax formed colistin/colistin B in plasma ([7]; single i.p. CMS 10 mg/kg CBA): 764 ± 123 ng/mL | Tmax formed colistin/colistin B in plasma ([7]; single i.p. CMS 10 mg/kg CBA): 2.00 ± 0.00 h | t1/2 formed colistin/colistin B in plasma ([7]; single i.p. CMS 10 mg/kg CBA): 0.74 ± 0.0768 h | AUC0-inf formed colistin/colistin B in plasma [7, 12]: 23100 ± 7460 ng·h/mL | Cmax formed colistin/colistin B in plasma [7, 12]: 3990 ± 1520 ng/mL | Tmax formed colistin/colistin B in plasma [7, 12]: 3.55 ± 0.891 h | t1/2 formed colistin/colistin B in plasma [7, 12]: 1.88 ± 0.672 h

Colistin B methanesulphonate [CMS-E2]
AUC0-inf CMS/CMS-E2 in kidneys [2, 12]: 289 µg·h/g | Tmax CMS/CMS-E2 in kidneys [2, 12]: 2 h | t1/2 CMS/CMS-E2 in kidneys [2, 12]: 0.56 h | Cmax CMS/CMS-E2 in kidneys [2, 13]: 105 ± 25.3 µg/g | AUC0-inf CMS/CMS-E2 in kidneys [2, 15]: 2496 µg·h/g | Tmax CMS/CMS-E2 in kidneys [2, 15]: 4 h | t1/2 CMS/CMS-E2 in kidneys [2, 15]: 2.02 h | Cmax CMS/CMS-E2 in kidneys ([2]; single i.p. CMS-E2 40 mg/kg CBA, SD): 379 ± 85.5 µg/g | Kidney/plasma ratio of Cmax, CMS/CMS-E2 [2, 14]: 5.50 | Kidney/plasma ratio of Cmax, CMS/CMS-E2 ([2]; rats, single i.p. CMS-E2 40 mg/kg CBA): 7.44 | CLCMS/CMS-E2 (total body clearance) [3, 15]: 3.20 ± 1.74 mL/min/kg | Ka CMS/CMS-E2 (absorption rate) [3, 15]: 0.673 ± 0.208 h⁻¹ | V (volume of distribution) [3, 15]: 0.291 ± 0.105 L/kg | S (slope between colistin/colistin B concentration in effect compartment and CR) ([8]; E = E0 + S·Ce): 13.0 ± 3.52 mmol/g | Ke (rate from colistin/colistin B central compartment to effect compartment), BUN ([8]; indirect link PK-TD model, effect = BUN): 0.182 ± 0.164 h⁻¹ | Ke (rate from colistin/colistin B central compartment to effect compartment), CR ([8]; indirect link PK-TD model, effect = plasma CR): 0.814 ± 0.524 h⁻¹ | Tlag (lag time), BUN ([8]; reciprocal of Ke, effect = BUN): 11.9 ± 9.46 h | Tlag (lag time), CR ([8]; reciprocal of Ke, effect = plasma CR): 1.83 ± 1.05 h | maximal tolerability dose [9]: 40 mg/kg CBA | peak BUN level [10, 12]: 12.4 ± 5.21 mmol/L | peak CR level [10, 12]: 33.4 ± 3.44 µmol/L | time of peak BUN [10, 12]: 6.00 ± 0.00 h | time of peak CR level [10, 12]: 4.67 ± 1.89 h | peak BUN level [10, 15]: 23.0 ± 5.59 mmol/L | peak CR level [10, 15]: 104 ± 40.4 µmol/L | time of peak BUN [10, 15]: 11.1 ± 3.00 h | time of peak CR level [10, 15]: 8.86 ± 3.18 h | AUC0-inf CMS/CMS-E2 in plasma [7, 12]: 37200 ± 10500 ng·h/mL | CL/F CMS/CMS-E2 [7, 12]: 9.90 ± 3.34 mL/min/kg | Cmax CMS/CMS-E2 in plasma [7, 12]: 19100 ± 4500 ng/mL | Tmax CMS/CMS-E2 in plasma [7, 12]: 0.500 ± 0.00 h | Vd/F CMS/CMS-E2 [7, 12]: 0.464 ± 0.108 L/kg | t1/2 CMS/CMS-E2 in plasma [7, 12]: 0.573 ± 0.16 h | AUC0-inf CMS/CMS-E2 in plasma [7, 15]: 226000 ± 125000 ng·h/mL | CL/F CMS/CMS-E2 [7, 15]: 4.18 ± 2.56 mL/min/kg | Cmax CMS/CMS-E2 in plasma [7, 15]: 50900 ± 23500 ng/mL | Tmax CMS/CMS-E2 in plasma [7, 15]: 1.75 ± 0.433 h | Vd/F CMS/CMS-E2 [7, 15]: 0.497 ± 0.278 L/kg | t1/2 CMS/CMS-E2 in plasma [7, 15]: 1.57 ± 0.522 h | histological lesions during the first 2 h ([11]; PAS stain, single i.p. CMS or CMS-E2 20 mg/kg CBA): No obvious histological lesion | maximal SQS [11, 12]: 0.667 ± 0.577 | histological damage at time points other than 4 h ([11]; single i.p. CMS-E2 20 mg/kg CBA): no obvious damage was observed | recovery of histological damage at 24 h [11, 15]: all damage was completely recovered | maximal SQS [11, 15]: 2.33 ± 1.16
